Measurements taken from PubChem BioAssay AID504382 (The Scripps Research Institute Molecular Screening Center, 2011).
Out of some 2,500 compounds screened, about 460 (18%) were called active.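 How the source made its calls: active means mean activation above a cutoff of low control average plus 3 SD from the earlier screen (cut at about 12% in these data); inactive means the rest.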 Only a sample is shown.

assay: compound fluorescence interference without thin filaments, confirmation, artefact control for cardiac RTF calcium sensitizer project, biochemical (AID 504382); settings: IANBD fluorescence interference counterscreen, buffer, EC20 Ca2+; at 7.2 µM; hits give high values; scaled: EC20 calcium 0, EC100 calcium 100
Summary of the method: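 Doses – one dose of 7.2 µM, 0.7% DMSO · Buffer or medium – MOPS/KCl/MgCl2/EGTA/NTA/DTT buffer, pH 7.2 · Probe or stimulus – Ca2+ fixed at EC20, 0.472 mM · Measured by – fluorescence intensity, excitation 480 nm, emission 540 nm · Read-out – fluorescence interference versus control range · Timing – 15 min compound exposure at 25 °C · Replication – triplicate wells per compound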

SMILES | fluorescence artifact activation
Cc1ccc(/C=C2\Oc3c(ccc(O)c3CN3CCN(C)CC3)C2=O)cc1 | 0.13% (inactive)
O=C(Cc1ccc(Cl)cc1)NNS(=O)(=O)c1ccc([N+](=O)[O-])cc1 | 83% (active)
CCCN(CCC)S(=O)(=O)c1ccc(C(=O)OCCN2C(=O)c3cccc4c(N5CCOCC5)ccc(c34)C2=O)cc1 | 4.63% (inactive)
CN1/C(=C\C(=O)c2ccco2)C(C)(C)c2ccccc21 | -0.02% (inactive)
c1ccc(-n2ncc(-c3nn[nH]n3)n2)cc1 | 48.8% (active)
COc1ccc(NC(C)=O)cc1NC(=O)C1CCCN1C(=O)c1cccs1 (configuration not stated) | -0.02% (inactive)
O=C1NC(=NCc2ccccc2)S/C1=C\c1ccccc1 | 14.6% (active)
Fc1ccc(OCc2nnc(SCCN3CCOCC3)o2)cc1 | -0.06% (inactive)
CCn1cc([N+](=O)[O-])c(C(=O)Nc2ccn(Cc3ccccc3)n2)n1 | 1.63% (inactive)
O=c1[nH]c2c(s1)C=Nc1ccccc1N2 | 0.01% (inactive)
CCCn1c(=O)c(C(=O)NNC(=O)c2ccccc2[N+](=O)[O-])c(O)c2ccccc21 | 5.02% (inactive)
COC(=O)CN(c1cc(OC)ccc1OC)S(=O)(=O)c1ccc(OC)c(OC)c1 | 0.04% (inactive)
COC(=O)Cc1ccc(NC(=S)NCCCN2CCOCC2)cc1 | -0.02% (inactive)
CC1=C(C(=O)OCCCCCl)C(c2cc3c(cc2Br)OCO3)NC(=O)N1 (configuration not stated) | -0.02% (inactive)
Nc1ccc2c3c(cccc13)CC2 | 0.07% (inactive)
O=C(CCc1ccc(S(=O)(=O)N2CCOCC2)cc1)OCC(=O)c1ccccc1 | 6.03% (inactive)
CCOc1ccc(C2C(C#N)=C(N)SC(N)=C2C#N)cc1OCC | 11.7% (active)
COc1cc(/C=N/NC(=O)c2cc(-c3ccccc3Cl)nc3ccccc23)cc(OC)c1O | 8.56% (inactive)
O=C(c1ccc(Nc2cccc(C(F)(F)F)c2)nc1)N1CCCC1 | 55.9% (active)
Cn1c(=O)cc(N)n(Cc2ccccc2)c1=O | 14.3% (active)
COc1cc(OC)cc(-c2c(-c3cccs3)c3cc(-c4ccc(SC)cc4)ccc3n2C)c1 | 5.67% (inactive)
COc1ccc(C2c3ccc(O)cc3Oc3ncn(Cc4ccco4)c(=N)c32)cc1 (configuration not stated) | 0.14% (inactive)
S=C(Nc1ccc(N2CCOCC2)cc1)Nc1ccc2nc(-c3ccco3)c(-c3ccco3)nc2c1 | 8.46% (inactive)
CCc1ccc(C2C(C#N)=C(N)SC(N)=C2C#N)s1 | 0.05% (inactive)
CCOC(=O)CC(=O)CSc1nc(-c2ccc3c(c2)OCO3)cc(C(F)(F)F)c1C#N | 0.09% (inactive)

SMILES | fluorescence artifact activation
CCCN1C(=O)S/C(=C\c2ccc(N3CCOCC3)o2)C1=O | 0.73% (inactive)
Cc1ccc(C(=O)/C=C/c2cn(CC(O)CN3CCOCC3)c3ccccc23)cc1 (configuration not stated) | 0.01% (inactive)
CCOC(=O)c1sc(N)c(C#N)c1COC(=O)CNC(=O)c1ccccc1 | -0.01% (inactive)
CCC(C)n1ncn(-c2ccc(N3CCN(c4ccc(OCC5COC(Cn6cncn6)(c6ccc(Cl)cc6Cl)O5)cc4)CC3)cc2)c1=O (configuration not stated) | 121% (active)
Cn1cccc1/C=C1\SC(=S)N(CC(=O)O)C1=O | 3.44% (inactive)
CC[n+]1c(/C=C/N(C)c2ccccc2)oc2ccc(F)cc21 | 0.51% (inactive)
COC(=O)N/N=C/c1cccnc1 | 0.05% (inactive)
COC(=O)C1=C(C)NC(=O)/C1=C\N(C)C | 5.29% (inactive)
CCCN1C(=O)S/C(=C/c2ccc(N3CCOCC3)o2)C1=O | 31.7% (active)
CC(C)OC(=O)CN1C(=O)S/C(=C/c2ccc(N3CCCCC3)o2)C1=O | 0.64% (inactive)
COc1ccc(OC)c(NC(=S)Nc2ccccc2)c1 | -0.01% (inactive)
Cc1occc1C(=O)Nc1cccc([N+](=O)[O-])c1 | 11.4% (inactive)
O=C(NCc1ccc(OC(F)(F)F)cc1)c1cccc2c1C(=O)c1ccc(N3CCCCC3)cc1S2(=O)=O | 0.89% (inactive)
O=C1CCc2cc(S(=O)(=O)NC3CCCCC3)ccc2N1 | -0.07% (inactive)
CCOC(=O)C1=C(COC(=O)c2ccc3ccccc3c2O)NC(=O)NC1C (configuration not stated) | 0.49% (inactive)
COc1cccc(CN2CCNC(=O)C2CC(=O)N(C)Cc2cnccn2)c1OC (configuration not stated) | 0.09% (inactive)
Cc1ccc(C(C(=O)NC2CCCC2)N(C(=O)Cc2cccs2)c2cccc(C)c2C)o1 (configuration not stated) | 0% (inactive)
CN(C)CCOc1ccccc1C(C)(C)C | 0.06% (inactive)
COc1ccc(/C=C/c2nc3sc4c(c3c(=O)o2)CCC4)cc1 | 121% (active)
CCCn1c(=N)n(CC(O)c2ccco2)c2ccccc21 (configuration not stated) | 0.03% (inactive)
COCCN1C(=O)/C(=C/c2ccc(N3CCCC3)cc2)SC1=S | 0.34% (inactive)
CC(C)(C)C(=O)/C=c1\s/c(=C\c2ccc(-c3ccc([N+](=O)[O-])cc3)o2)c(=O)n1CC(=O)NC(N)=O | 7.12% (inactive)
Cc1cc(C)n(-c2ccc(C(=O)O)cc2)n1 | 0.39% (inactive)
O=[N+]([O-])c1ccc(N2N=C(c3ccccc3)CC2c2ccccc2O)cc1 (configuration not stated) | 47.5% (active)
N/C(COc1cc(Cl)cc(Cl)c1)=N\O | 21.9% (active)

SMILES | fluorescence artifact activation
COc1cccc(/C=N/Nc2nnc(C)n2N)c1O | 0.12% (inactive)
CCCN1C(=O)c2cccc3c(N4CCCCC4)ccc(c23)C1=O | 0.47% (inactive)
O=C(COc1ccc(Cl)cc1[N+](=O)[O-])N1CCCCCC1 | 0.34% (inactive)
Cc1nn(C)c(NC(=O)c2ccccc2Cl)c1Cl | 18.7% (active)
CCOC(=O)CCc1c(C)nc(-n2[nH]c(C)c(CCO)c2=O)[nH]c1=O | 0.03% (inactive)
CN(N=Nc1nc[nH]c1C(=O)NN)C1CCCCC1 | 0.38% (inactive)
N#C/C(=C\c1ccc(N2CCOCC2)o1)C(=O)NCC1CCCO1 (configuration not stated) | -0.1% (inactive)
COc1ccc(/C=C/C(=O)c2nc3ccccc3n2CC(=O)c2ccc(OC)cc2)cc1 | -0.1% (inactive)
Fc1ccc(CN2CC[C@H]3C=CCc4cccc(c43)C2)cc1 | 52.5% (active)
O=C(NCc1ccccc1)c1ccc(N2CCC3(CC2)CC(c2ccccc2)=NO3)c([N+](=O)[O-])c1 | -0.07% (inactive)
Cc1c(/C=N/O)c2ccccn2c1C=O | 0.97% (inactive)
COc1ccc(/C(O)=C2\C(=O)C(=O)N(Cc3ccco3)C2c2cc(OC)ccc2OC)cc1 (configuration not stated) | 0.4% (inactive)
O=[N+]([O-])c1ccc(N/N=C/c2ccc(OCc3cccc4ccccc34)cc2)nc1 | -0.02% (inactive)
CCn1cc(/C=C/c2cc[n+](C)cc2)c2ccccc21 | 0.09% (inactive)
Cc1ccc(-c2csc(NC(=O)CSc3nc4ccccc4o3)n2)cc1 | 0.77% (inactive)
CCN1CC=C2C(C#N)=C(N)C(C#N)(C#N)C(CCc3ccccc3)C2C1 (configuration not stated) | 0.03% (inactive)
COc1cc(NC(=O)CSc2nc3ccccc3n2-c2ccccc2)c(C)cc1[N+](=O)[O-] | 0.03% (inactive)
CCN(C(=O)CN1CCCc2cc(C)ccc21)c1c(N)n(Cc2ccccc2)c(=O)[nH]c1=O | 0.2% (inactive)
CCOC(=O)[C@H]1[C@H]2COc3ccccc3[C@@H]2N2C(=O)CN(Cc3ccc(C)cc3)C(=O)[C@@]12C | 0.38% (inactive)
O=C(OCCN1C(=O)c2cccc3c(N4CCOCC4)ccc(c23)C1=O)c1ccc(Cl)cc1Cl | 8.85% (inactive)
C=CCNc1nnc(SCC(=O)N2CCC(C(N)=O)CC2)s1 | 2.23% (inactive)
COc1cc(-c2c(-c3ccc4c(c3)OCO4)noc2C)ccc1F | 6.28% (inactive)
O=C(Oc1cc2oc(=O)c3c(c2cc1Cl)CCCC3)c1cccs1 | 0.11% (inactive)
O=C(c1ccccc1)N1C(=O)C(c2ccccc2)Oc2ccccc21 (configuration not stated) | -0.12% (inactive)
Brc1ccc2[nH]c3nc(SCCN4CCOCC4)nnc3c2c1 | 0.16% (inactive)

SMILES | fluorescence artifact activation
COc1ccc(CN2CCN(C(=O)c3ccccc3F)CC2)c(OC)c1OC | 14.3% (active)
CCN(c1ccc(N=Cc2c(O)n(Cc3ccc(OC)cc3)c(=O)c3ccccc23)cc1)C(C)C | 2.13% (inactive)
COc1ccc(C(=O)NCC(=O)N2CCN(C(=O)c3ccco3)CC2)cc1OC | 23.6% (active)
COc1cc(Cl)c(S(=O)(=O)NCc2ccccn2)cc1Cl | -0.05% (inactive)
COc1cc2c(cc1OC)-c1cc3ccc4c(c3c[n+]1CC2)OCO4 | 0.19% (inactive)
O=C(CCc1nc2sc3c(c2c(=O)[nH]1)CCCC3)Nc1ccccc1Cl | 31.9% (active)
Cn1cc(Cl)c(-c2nc3ccccc3[nH]2)n1 | 2.42% (inactive)
Cc1ccc(-c2noc(-c3c(C)noc3C)n2)cc1 | 2% (inactive)
CCCOc1ccc(-c2nn(-c3ccccc3)cc2/C=C2\SC(N)=NC2=O)cc1 | 0.02% (inactive)
COc1ccc2nc3ccccc3nc2c1NC(=O)c1ccc(Br)cc1 | 59.2% (active)
O=C1S/C(=C/c2ccc(N3CCOCC3)o2)C(=O)N1Cc1ccc(F)cc1 | 16.8% (active)
C=CCNc1oc(COc2ccc(C)cc2)nc1C#N | 3.74% (inactive)
CC(C(=O)NNS(=O)(=O)c1cccc(C(F)(F)F)c1)n1nnc(N2CCOCC2)n1 (configuration not stated) | 0.4% (inactive)
O=C(c1c[nH]c(C(=O)C(Cl)(Cl)Cl)c1)c1c(F)cccc1F | 1460% (active)
N#CC1=C(N)OC2=C(CC/C2=C\c2ccccc2)C1c1ccccc1 (configuration not stated) | 1.94% (inactive)
COc1ccc(NC(=O)Cc2ccccc2)cn1 | 0.04% (inactive)
Cc1cc(C(=O)NNC(=S)NCc2ccccc2)cs1 | -0.07% (inactive)
O=[N+]([O-])c1ccc(N(c2ccccc2)c2ccccc2)cc1 | 2.48% (inactive)
COc1ccc(CNC(=O)c2sc(=S)n(-c3ccccc3)c2N)cc1 | 9.19% (inactive)
Cc1ccc(C(C)NC(=O)c2cccs2)cc1C (configuration not stated) | 174% (active)
O=C(CSCc1ccco1)NC1CCCC1 | 5.75% (inactive)
CCN(CC(=O)Nc1c(F)cccc1F)C(=O)CNC(=O)COc1ccccc1 | -0.06% (inactive)
